System: MS2 coat protein
Experiment: apparent Kd, MS2 coat protein; higher = weaker binding; RNA-MaP array; FMN 200 µM where present
Summary of the method: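 Designs were transcribed by stalled E. coli RNA polymerase on Illumina sequencing-chip clusters. They were titrated with SNAP-549-labelled MS2 coat protein from 0.7 or 1.5 nM, doubling to 3 µM, without and then with constant ligand. Buffer: 100 mM Tris-HCl pH 7.5, 80 mM KCl, 4 mM MgCl2, BSA, DTT, yeast tRNA, Tween-20. Green signal was normalised to red-channel RNA signal and control-cluster median Fmax. Apparent Kd is the median of filtered per-cluster binding-curve fits.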

[1] = designed as: ON switch for flavin mononucleotide, no ligand
[2] = ligand present: flavin mononucleotide, designed as: ON switch for flavin mononucleotide
[3] = designed as: OFF switch for flavin mononucleotide, no ligand
[4] = ligand present: flavin mononucleotide, designed as: OFF switch for flavin mononucleotide

Sequence	apparent Kd [1]	apparent Kd [2]	apparent Kd [3]	apparent Kd [4]
AGUAAGAUGCAGAAGGUGUUAGCUAGAGCUACGACAUGAGGAUCACCCAUGUAAAACCGCCCGUACAAGGAUAUGCAUCUUACA	6.12 nM	5.54 nM		
GUGCACAUUCGAGGAUAUCGGAGAGGAGUCCUUCGAGAAGGCGAUUCGUGCUGUGUUAUUCUGGACAUGAGGAUCACCCAUGUG	50.8 nM	27.8 nM		
GUAUGAGCGAUAGGAUAUACUGAGAUUGAAUGGGUAGAAGGAUCUCUUGUGAGGAAGACAUGAGGAUCACCCAUGUCACGGGCC	100 nM	175 nM		
GGUUGGCGAGGAUAUACAUGAGGAUCACCCAUGUGGUCCUGUGGCUGGUCUUGACUUUGUAGAAGGCGCGGGUC			49.7 nM	55.3 nM
GAUGAGAGAGGAUAUACAUGAGGAUCACCCAUGUAAUUUUCGGACAUGGAAGCCUGAUGUAGAAGGCUCGCAUG			78.5 nM	38.6 nM
AGAAAACAUGAGGAUCACCCAUGUAGAAAUAUGGGAGGAUAUACAAAGACGAAAGUCAGAGUAGAAGGCCUAAAAA	65.2 nM	17.6 nM		
AAAAUAAGAACAGGAUAUGUGGGUUCGAAGAGUAAAGCUCUCCACAUGAGGAUCACCCAUGUGCCACAGAAGGGUUCGGGUGAU	58 nM	11.8 nM		
GUCUUUUUACAGAAGGUGUUUAACAUGAGGAUCACCCAUGUACAAAAGGUUAAAUUUGAUAAUAACAAGGAUAUGUACUAAUCA	292 nM	184 nM		
ACCAAGCUAGGAUAUGCUUGGGCUCAAAUAAAUAAACACAAACAUGAGGAUCACCCAUGUAGAAGGAGCUUGCU			12.4 nM	15.5 nM
UGGGUCCCAGUCAGGAUAUCGUGCUUUUACAUGCACGAGAAGGGACAUGAGGAUCACCCAUGUCAAGGCGGUCA			102 nM	330 nM
UUGGUUGUCGUAGGAUAUGGAGGAUAUUCCUACAUGAGGAUCACCCAUGUUCGCAUGGAAGAAGGCCAGAAGGACGAUGACCAU	10.4 nM	4.38 nM		
UGAGCAAGAGGAUAUACAAGGCGUGCGUGAGCACGAGGUUUACAUGAGGAUCACCCAUGUAGAAGGCUUGUUCU			16.3 nM	34.4 nM
UGUCGGAGCAGAGGAUAUUACAUGAGGAUCACCCAUGUAUGAACUAAUAGCUGGAAACAGCAAUGUAAGAAGGCUGCUCCGACA			6.27 nM	17.9 nM
GUAUUGUGAGGAUAUCCAAUAUAUGACAUGAGGAUCACCCAUGUUUCCACUCGUACCUCCGGAGAAGGCACAGUUU			28.3 nM	24.3 nM
GCAGCAUAUGCAGGAUAUCAGCACGUGUAGUGCUGAGAAGGGCACAUGAGGAUCACCCAUGUGAUCAAUUAAUAUAUAUGCUGC			6.36 nM	16.4 nM
GCGAGUACGAGAGGAUAUUGACAUGAGGAUCACCCAUGUAUUUGGGAGUGUUCACUGAAUUCUUACGAGAAGGCUCGUACACGC			244 nM	252 nM
UAUACUUACGAAGGAUAUGGUUACAUGAGGAUCACCCAUGUAUGUAUAUUGAUCUAGUAUUUUAACCAGAAGGUCGUGAGUAUA			65.5 nM	53.4 nM
GGAUGACAAAGUCAUCCUAUUCGAACAUGAGGAUCACCCAUGUAGGAUAUGCUAGUCAAAGACUAGCAGAAGGACAUGUGCCUU			36.4 nM	164 nM
UCCACUACUGAGAAGGGAUACAUAUAGUUCUAGUCAGGAUAUCGAUACAGUGCAGCAUGAGGACAUGAGGAUCACCCAUGUAUU	22.1 nM	16.2 nM		
UUUUUAUUUGCAGGAUAUUGUAUUUUAUUACAUCAAGAAGGGCAUUACAUGAGGAUCACCCAUGUCAUCCUAUGGUUAACUAGU			9.62 nM	9.77 nM
CGCAAUGAUGGUAGUAAUAGAGCAUAGGAUAUGCUUGUACAUGAGGAUCACCCAUGUUAUAUUUUGCAGAAGGGUGUAAUUGCG	309 nM	159 nM		
CAUUAAUUCAUUAUAGUUAUUAUACAGGAUAUGUUACAUGAGGAUCACCCAUGUAUUCAUGGUAAACAGAAGGGUAAUUCAAGU			24.9 nM	22.6 nM
AUUGUGUGAGGAUAUUAGUAGUAAAUGAAUAAAAUUAUUACUGAGAAGGCACAUGAGGAUCACCCAUGUUCCUU			19.1 nM	138 nM
CCGCAAAAGGAGGAUAUCGUAUCGGAUACGAUACGAGAAGGCUUUACAUGAGGAUCACCCAUGUGUCCUAGCGG			13.7 nM	19.2 nM
UUACUAUUACAGAAGGUUAAAUAAUAUAUAAAUGAAGGAUAUGUAACAUGAGGAUCACCCAUGUUUCACCCAUAUGAGGAUCAC			8.49 nM	7.99 nM
UCAUACGGUGAGGAUAUCUCCGCUAAAGUGUGUAGAGAAGGCGCUACAUGAGGAUCACCCAUGUUUGUGGGCAG			402 nM	149 nM
GUGUACGGAGGAUAUAUAUGGGCAGGCUGACCUGCAGCUUCACAUGAGGAUCACCCAUGUAGAAGGCUGUGCAC			31.6 nM	132 nM
GGGCCGUAGUAGAAGGGAUAUACGUUAGGUAUAUCAGGAUAUACAUGAGGAUCACCCAUGUUCUAACAGUGAUAGUCCUCCCUU			15.5 nM	33.1 nM

Sequence	apparent Kd [1]	apparent Kd [2]	apparent Kd [3]	apparent Kd [4]
GCACGCUGGCGAGGAUAUAGACAUGAGGAUCACCCAUGUGGCGCACAUCGGGCCCUAGUCCUCAGCUAGAAGGCGCCUGUGAUA			328 nM	228 nM
UAUAUUAUUAUAGGAUAUGGAUACGAUGCGUAUCCAGAAGGGUGAUUAUAAUAUAAUCUAUACAUGAGGAUCACCCAUGUUUAU	303 nM	73.9 nM		
GGAAAACAUGAGGAUCACCCAUGUGAGGAUAUCGAUGUCCAAGAAAAAGUGCGGGACUCGAGAAGGCACUUGGA			58.9 nM	36.8 nM
UGUCGGAGCAGAGGAUAUUACAUGAGGAUCACCCAUGUAUGAACCAAUAGCUGGAAACAGCAUUGUAAGAAGGCUGCUCCGACA			4.75 nM	12.1 nM
GUCAGCUCGUGAGGAUAUACAACACUGCUUCCGCAGUGUAUUAAGAUCACAUGAGGAUCACCCAUGUAGAAGGCACGAGCUGAU			13.7 nM	222 nM
AUGAGGUCAGGAUAUGCAUGGCGGGACUUGCGUCGUGGCGUGCAGAAGGGACAUGAGGAUCACCCAUGUGGAGA			104 nM	325 nM
AUCAGCUCGUCAGGAUAUACGUCACUGCGUCAGCAGUGUGGUAAGAUCACAUGAGGAUCACCCAUGUAGAAGGGACGAGCUCAU			13.9 nM	322 nM
GUAGCAUAAUUAGGAUAUUCAGCGAAUAGAUUGACAUGAGGAUCACCCAUGUGGCGAAAGCCUAGGGAGAAGGGAUAAUGCUAC	254 nM	120 nM		
AAAAAACAUGAGGAUCACCCAUGUGAGGAUAUUAAAAAUAAGAAGGCAUAAAAAAAAAUAAGAAGGCACAUGAA			31.7 nM	44.8 nM
GACAAACAUGAGGAUCACCCAUGUUCAGACGAACAAGGAUAUGUGUGGAAACCGUACUAUACAGAAGGUGUCUGUC	39.7 nM	23.8 nM		
GCCUUCGCAUGAGGAUAUGCUCCGGUUUCCGGAGCAGAAGGCAUGUCAUAAGACAUGAGGAUCACCCAUGUAGUUAAGAAGGCA	570 nM	31.7 nM		
UGUGGGUCAGGAUAUUCUAUUUAUUACAUGAGGAUCACCCAUGUGAAUGGACAAGGGUGUGAAGAAGGGACUUGUG			876 nM	495 nM
UGUAGGAGCAGAGGAUAUUACAUGAGGAUCACCCAUGUAUGAACCAAUAGCUGGAAACAGCAAUGUAAGAAGGCUGCUCCGACA			12.2 nM	187 nM
GUAGAGUCAGGAUAUACAAGAUCGAAAGAUCGAAGAUUUAUACAUGAGGAUCACCCAUGUAGAAGGGACUCUAC			14.4 nM	16.9 nM
CUACUGUGAGGAUAUGGUGAGUAGUGCCUGAGCGCUGCUCACCAGAAGGCACAUGAGGAUCACCCAUGUAUGAC			53.9 nM	220 nM
UAGGACUACGUAGGAUAUGUAGGAUAUUCCUACAUGAGGAUCACCCAUGUUAGCAUGUAAGUAGGACAGAAGGACGUGGUAAAU	695 nM	79.9 nM		
CGGGUCUGAGGAUAUCCAUCUUCAUACAUGAGGAUCACCCAUGUUUACCCUUGGGUUCCCGGAGAAGGCAGUUUUC			60.9 nM	56.4 nM
AUUGUGUGAGGAUAUUAGUAGUAGAUGAAUGGAGUUGUGGCUGAGAAGGCACAUGAGGAUCACCCAUGUUCCUU			22.3 nM	25.9 nM
UUAUGCUUUAAGAAGGUUCAAACUACAUAUUGCGCACAUGAGGAUCACCCAUGUUGGUGAAUAAGAAAGGAUAUUAGACUGUGC			332 nM	223 nM
ACAUGAGGAUCACCCAUGUGGACAUAGGAUAUUGGUGAUCAGGCGUGUUAUACAGGAUAGGUCUGCGAGAAGGGUGUACGUUGC	588 nM	295 nM		
GUGGCUGUUAGGCUUGCGCCGGCGACAGAAGGCCAACAUGAGGAUCACCCAUGUACAAAGACCAUGGAGGAUAUGUUGCCAGUG	41.8 nM	8.95 nM		
ACAUGAGGAUCACCCAUGUUCGUUGAAGAAGGUACGUAUGGCUGUGGCAGGAAUAUAGUUAUAUGUAAGGAUAUUCUCAUAAUU	13.1 nM	7.11 nM		
GACAGCUCGUGAGGAUAUACAACACUGCUUCGGCAGUGUAUUAAGAUCACAUGAGGAUCACCCAUGUAGAAGGCACGAGCUGAU			13.5 nM	319 nM
AUACAUGAGGAUCACCCAUGUAAUUAAUUAAUUAAUAAGAUCAAGGAUAUCAGCUCGAAUAGAGCUGAGAAGGUGAUCACAUGU	240 nM	266 nM		
CUUUUGUGAGGAUAUUAGUAGUAAAUAAAUAAAAUUACUACUGAGAAGGCACAUGAGGAUCACCCAUGUUCCUC			33.7 nM	317 nM
AAUGCCAACGAAGGAUAUACAAACAUGAGGAUCACCCAUGUGUCUUUCGUGUAACUGGAAUUCGGGUAGAAGGUCGUUGACAUA			24.2 nM	23.2 nM
AAUAACAGAGGAUAUACUAUUUUAUGUGUUUGUUAUUUUAAACAUGAGGAUCACCCAUGUAGAAGGCUGAUUGA			46.7 nM	46.6 nM

From the EternaBench riboswitch data
